From ChEMBL document CHEMBL1124531, “Intercalating agents with covalent bond forming capability. A novel type of potential anticancer agents. 2. Derivatives of chrysophanol and emodin” (1989) come the findings set out here.

The subject of experiment [1] is HL-60. In words: Inhibitory activity against human acute promyelocytic leukemia cells(HL-60) cell growth on 72 hr of exposure of the compound. The experiment is classed as functional. Conditions: HL-60, 72 h, read-out: ID50 (the source's name).
Experiment [2] concerns L1210. The experiment can be described thus: Inhibitory activity against murine L1210 leukemic cell growth. The experiment is classed as functional. Particulars: Mus musculus, read-out: ID50 (the source's name).
Experiment [3] concerns Nucleic Acid. The experiment can be described thus: Ratio for human acute promyelocytic leukemia cells(HL-60) cell growth inhibition and [3H]TdR incorporation into DNA in HL-60 cells. The experiment is classed as functional, cell-based.
Experiment [4] has as its system Nucleic Acid. The experiment can be described thus: Inhibitory activity against [3H]TdR incorporation into DNA in HL-60 cells during the initial 30-min period. The experiment is classed as functional, cell-based. Conditions: Homo sapiens. Put shortly:
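HL-60 cells (2.5 × 10^6/mL) preincubated 15 min with compound at four to six concentrations in 0.2% DMSO, then pulsed with [3H-methyl]TdR (1 μCi, 0.15 nmol/mL) for 30 min; radioactivity in isolated DNA fraction counted; compound-free DMSO control as reference.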

As for `O=C1c2cccc(O)c2C(=O)c2c(O)cc(CN3CCCC3)cc21`, the figures for the IC50 in experiment [1] and in experiment [2] were 2.1 µM and 1.6 µM, respectively. Further, the Ratio in experiment [3] stood at 4.8. The ID50 in experiment [4] was 10 µM.
For `COc1cc(CBr)cc2c1C(=O)c1c(O)cccc1C2=O`, the values for the IC50 in experiment [1] and in experiment [2] were 7.1 µM and 8.8 µM, respectively. Besides, the Ratio in experiment [3] was 1.7. Further, the ID50 in experiment [4] was determined as 12 µM.
For `O=C1c2cccc(O)c2C(=O)c2c(O)cc(CBr)cc21`, in that order: 7.1 µM, 8.6 µM, 2.3 and 16 µM.
In the case of `COc1cc(OC)c2c(c1)C(=O)c1cc(C)cc(OC)c1C2=O`, the IC50 in experiment [1] was 49 µM; in experiment [2] it was 100 µM. Moreover, in experiment [3], the Ratio amounted to 0.43. The compound also yielded an ID50 in experiment [4] of 21 µM.
For `COc1cccc2c1C(=O)c1c(OC)cc(CNCCO)cc1C2=O`, in that order: 55 µM, 140 µM, 0.84 and 46 µM.
Take `COc1cc(O)c2c(c1)C(=O)c1cc(CNCCCl)cc(O)c1C2=O`: the IC50 was determined as 9.2 µM in experiment [1] and 18 µM in experiment [2]. In addition, the Ratio in experiment [3] came to 23.9. In experiment [4], this compound returned an ID50 of 220 µM.
`CCCCNCc1cc(O)c2c(c1)C(=O)c1cccc(O)c1C2=O`: the results for the IC50 in experiment [1] and in experiment [2] were 4.1 µM and 4.6 µM, respectively. In addition, the Ratio in experiment [3] came to 6.1. For the same compound, in experiment [4], the ID50 was 25 µM.
For `COc1cc(OC)c2c(c1)C(=O)c1cc(CN(CCO)CCO)cc(OC)c1C2=O`, in that order: 100 µM, greater than 27 µM, 0.17 and 17 µM.
For `CCNCc1cc(O)c2c(c1)C(=O)c1cccc(O)c1C2=O`, in that order: 8.7 µM, 0.77 µM, 2.1 and 18 µM.
As for `COc1cc(C(Br)Br)cc2c1C(=O)c1c(O)cccc1C2=O`, the IC50 in experiment [1] came to 0.06 µM; in experiment [2] it was 4.2e-05 µM. In addition, in experiment [3], the Ratio was 217. Further, the ID50 in experiment [4] worked out at 13 µM.
Take `COc1cc(CN(CCO)CCO)cc2c1C(=O)c1c(O)cccc1C2=O`: the IC50 in experiment [1] was 21 µM; in experiment [2] it was greater than 24 µM. Moreover, the Ratio in experiment [3] came out at 4.2. In experiment [4], this compound showed an ID50 of 89 µM.
For the compound `CNC(=O)OCCN(CCOC(=O)NC)Cc1cc(OC)c2c(c1)C(=O)c1cccc(O)c1C2=O`, the IC50 stood at 12 µM in experiment [1] and 89 µM in experiment [2]. Also, the Ratio in experiment [3] was found to be 1. The compound also registered an ID50 in experiment [4] of 12 µM.
`COc1cccc2c1C(=O)c1c(OC)cc(CN(CCO)CCO)cc1C2=O`: the results for the IC50 in experiment [1] and in experiment [2] were 490 µM and greater than 50 µM, respectively. Moreover, the Ratio in experiment [3] was 0.03. In experiment [4], this compound yielded an ID50 of 14 µM.
On to `COc1cccc2c1C(=O)c1c(OC)cc(CBr)cc1C2=O`, for which the IC50 in experiment [1] is 4.4 µM; in experiment [2], 9.2 µM. In addition, in experiment [3], the Ratio amounted to 2.5. In experiment [4], this compound displayed an ID50 of 11 µM.
On to `COc1cc(O)c2c(c1)C(=O)c1cc(CNCCO)cc(O)c1C2=O`, for which the IC50 was 1.6 µM in experiment [1] and 0.5 µM in experiment [2]. Moreover, the Ratio in experiment [3] turned out to be 7.5. Further, in experiment [4], the ID50 was found to be 12 µM.
In the case of `O=C1c2cccc(O)c2C(=O)c2c(O)cc(CN(CCCl)CCCl)cc21`, in experiment [1], the IC50 stood at 0.18 µM. For the same compound, in experiment [3], the Ratio came out at 383. For the same compound, the ID50 in experiment [4] was 69 µM.
In the case of `COc1cc(O)c2c(c1)C(=O)c1cc(C(Br)Br)cc(OC)c1C2=O`, the results for the IC50 in experiment [1] and in experiment [2] were 0.097 µM and 0.001 µM, respectively. For the same compound, the Ratio in experiment [3] was determined as 237. Besides, the ID50 in experiment [4] was found to be 23 µM.
As to `COc1cc(O)c2c(c1)C(=O)c1cc(CBr)cc(OC)c1C2=O`, the IC50 in experiment [1] was found to be 1.7 µM; in experiment [2], 0.068 µM. Also, the Ratio in experiment [3] came to 41. This compound also registered an ID50 in experiment [4] of 70 µM.
On the same counts, the results for `COc1cc(OC)c2c(c1)C(=O)c1cc(CN(CCCl)CCCl)cc(OC)c1C2=O` are 2 µM, 2.7 µM, 4.5 and 8.9 µM.
Take `O=C1c2cccc(O)c2C(=O)c2c(O)cc(Cn3ccnc3)cc21`: the IC50 was 4.8 µM in experiment [1] and 7.4 µM in experiment [2]. The Ratio in experiment [3] stood at 9. In experiment [4], this compound gave an ID50 of 43 µM.
As to `CCNCc1cc(OC)c2c(c1)C(=O)c1cccc(OC)c1C2=O`, the IC50 in experiment [1] was 48 µM; in experiment [2], 1.2 µM. Also, the Ratio in experiment [3] stood at 0.6. The same compound came in with an ID50 in experiment [4] of 29 µM.
`O=C1c2cccc(O)c2C(=O)c2c(O)cc(CNCCCO)cc21`: the IC50 in experiment [1] was determined as 3.2 µM; in experiment [2], 0.67 µM. In experiment [3], the Ratio stood at 5. Further, the ID50 in experiment [4] was found to be 16 µM.
`CCN(CC)Cc1cc(OC)c2c(c1)C(=O)c1cc(OC)cc(O)c1C2=O`: the IC50 in experiment [1] came out at 6.7 µM; in experiment [2], 6.9 µM. For the same compound, the Ratio in experiment [3] amounted to 26.9. The compound further came in with an ID50 in experiment [4] of 180 µM.
For `COc1cc(O)c2c(c1)C(=O)c1cc(CN(CCO)CCO)cc(OC)c1C2=O`, in that order: greater than 500 µM, 8.8 µM, 0.02 and 9.6 µM.
Take `O=C1c2cccc(O)c2C(=O)c2c(O)cc(C(Br)Br)cc21`: the IC50 in experiment [1] was 2.5 µM; in experiment [2], 0.44 µM. Also, in experiment [3], the Ratio came out at 15.6. This compound also yielded an ID50 in experiment [4] of 39 µM.
Take `CN(C)Cc1cc(O)c2c(c1)C(=O)c1cccc(O)c1C2=O`: the IC50 in experiment [1] came out at 2.7 µM; in experiment [2], 2.2 µM. For the same compound, the Ratio in experiment [3] came to 3.3. In experiment [4], this compound had an ID50 of 9.3 µM.
`O=C1c2cccc(O)c2C(=O)c2c(O)cc(CN3CCCCC3)cc21`: the IC50 is 2.8 µM in experiment [1] and 4 µM in experiment [2]. Besides, the Ratio in experiment [3] stood at 22.5. The compound also gave an ID50 in experiment [4] of 63 µM.
`O=C1c2cccc(O)c2C(=O)c2c(O)cc(CNCCO)cc21`: the IC50 in experiment [2] is 0.16 µM. Also, the Ratio in experiment [3] was 17.4. This compound also displayed an ID50 in experiment [4] of 15 µM.
As to `COc1cc(OC)c2c(c1)C(=O)c1cc(CBr)cc(OC)c1C2=O`, the IC50 in experiment [1] is 84 µM; in experiment [2], 0.68 µM. The Ratio in experiment [3] came out at 0.14. In experiment [4], this compound displayed an ID50 of 12 µM.
For `CCN(CC)Cc1cc(OC)c2c(c1)C(=O)c1cccc(O)c1C2=O`, in that order: 5.2 µM, 12 µM, 2.7 and 14 µM.
As to `COc1cc(O)c2c(c1)C(=O)c1cc(CN(CCO)CCO)cc(O)c1C2=O`, the IC50 in experiment [1] was determined as 6.6 µM; in experiment [2] it was 14 µM. In experiment [3], the Ratio came to 5.2. Besides, the ID50 in experiment [4] turned out to be 45 µM.
On the same counts, the results for `CC(C)NC(=O)OCCN(CCOC(=O)NC(C)C)Cc1cc(O)c2c(c1)C(=O)c1cccc(O)c1C2=O` are 27 µM, 27 µM, 0.63 and 17 µM.
For the compound `COc1cc(OC)c2c(c1)C(=O)c1cc(CNCCO)cc(OC)c1C2=O`, the IC50 in experiment [1] came out at 110 µM; in experiment [2], 17 µM. The Ratio in experiment [3] amounted to 0.24. The ID50 in experiment [4] is 26 µM.
`COc1cc(O)c2c(c1)C(=O)c1cc(CBr)cc(O)c1C2=O`: the IC50 came to 25 µM in experiment [1] and 59 µM in experiment [2]. Further, the Ratio in experiment [3] is 13.6. The compound also showed an ID50 in experiment [4] of 340 µM.
Take `NCc1cc(O)c2c(c1)C(=O)c1cccc(O)c1C2=O`: the IC50 in experiment [1] is 11 µM; in experiment [2], 8.5 µM. For the same compound, the Ratio in experiment [3] is 2.3. The compound further came in with an ID50 in experiment [4] of 25 µM.
`COc1cc(O)c2c(c1)C(=O)c1cc(CN(CCCl)CCCl)cc(O)c1C2=O`: the IC50 in experiment [1] turned out to be 0.61 µM. Further, in experiment [3], the Ratio worked out at 19.7. Also, in experiment [4], the ID50 came to 12 µM.
Turning to `COc1cc(OC)c2c(c1)C(=O)c1cc(CNCCCl)cc(OC)c1C2=O`, the IC50 in experiment [1] is 5.8 µM; in experiment [2] it was 32 µM. Also, in experiment [3], the Ratio was determined as 3.1. The compound further displayed an ID50 in experiment [4] of 18 µM.
With `CCNCc1cc(OC)c2c(c1)C(=O)c1cc(OC)cc(OC)c1C2=O`, the IC50 worked out at 17 µM in experiment [1] and 9.8 µM in experiment [2]. In experiment [3], the Ratio was 0.76. The ID50 in experiment [4] was 13 µM.
On the same counts, the results for `COc1cc(O)c2c(c1)C(=O)c1cc(CN(CCCl)CCCl)cc(OC)c1C2=O` are 0.52 µM, 3.3 µM, 10.4 and 5.4 µM.
With `COc1cccc2c1C(=O)c1c(OC)cc(C(Br)Br)cc1C2=O`, the IC50 in experiment [1] turned out to be 2.1 µM; in experiment [2] it was 0.89 µM. In experiment [3], the Ratio stood at 4.3. The same compound returned an ID50 in experiment [4] of 9 µM.
As for `CNC(=O)OCCN(CCOC(=O)NC)Cc1cc(O)c2c(c1)C(=O)c1cccc(O)c1C2=O`, the IC50 in experiment [1] is 210 µM; in experiment [2], greater than 18 µM. For the same compound, in experiment [3], the Ratio amounted to 0.13. This compound displayed an ID50 in experiment [4] of 28 µM.
For `COc1cccc2c1C(=O)c1c(OC)cc(CNCCCl)cc1C2=O`, the values for the IC50 in experiment [1] and in experiment [2] were 86 µM and 26 µM, respectively. The Ratio in experiment [3] worked out at 0.22. Further, the ID50 in experiment [4] is 19 µM.
With `COc1cccc2c1C(=O)c1c(OC)cc(C)cc1C2=O`, in experiment [2], the IC50 is 28 µM. The Ratio in experiment [3] is 1.9. This compound also registered an ID50 in experiment [4] of 19 µM.
For the compound `O=C1c2cccc(O)c2C(=O)c2c(O)cc(CNCCCl)cc21`, the figures for the IC50 in experiment [1] and in experiment [2] were 7.5 µM and 7.1 µM, respectively. For the same compound, the Ratio in experiment [3] is 5.2. Further, the ID50 in experiment [4] came to 39 µM.
For `COc1cc(CN(CCCl)CCCl)cc2c1C(=O)c1c(O)cccc1C2=O`, the IC50 in experiment [1] came to 0.39 µM. The Ratio in experiment [3] was found to be 38.5. Moreover, the ID50 in experiment [4] was 15 µM.
